Hit rate of the full screen: of about 360,000 compounds, about 3,600 (1%) were called active. The sample holds actives, similar compounds and a random draw of the others, so the mix is not that of the screen. Unmarked numbers belong to inactive results.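 How the source made its calls: active means activation above the mean activation of all test compounds in the run plus 3 SD (cut at about 38% in these data); inactive means the rest.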

Trace amine-associated receptor 1 (Homo sapiens), sequence (Q96RJ0 whole entry, looked up): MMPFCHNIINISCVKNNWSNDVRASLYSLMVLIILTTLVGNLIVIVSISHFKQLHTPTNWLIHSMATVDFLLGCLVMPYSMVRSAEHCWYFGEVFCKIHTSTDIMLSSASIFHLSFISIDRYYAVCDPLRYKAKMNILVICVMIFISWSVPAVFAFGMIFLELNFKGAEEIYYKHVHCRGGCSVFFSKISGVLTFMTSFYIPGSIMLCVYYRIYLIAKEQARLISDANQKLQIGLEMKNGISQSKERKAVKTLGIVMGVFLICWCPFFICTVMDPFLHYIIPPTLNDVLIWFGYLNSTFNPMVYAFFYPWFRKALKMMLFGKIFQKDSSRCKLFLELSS

This test has as its target Trace amine-associated receptor 1 (Homo sapiens) (UniProt Q96RJ0). The test can be described thus: human TAAR1 agonists, primary screen, Fluo-8 calcium fluorescence, CHO RD-HGA16 cells (AID 624467). As to conditions: CHO RD-HGA16 TAAR1, Fluo-8 calcium fluorescence; at 3 µM; active compounds read high; vehicle wells 0%, saturating PEA agonist 100%. In a few lines: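 System: CHO-derived RD-HGA16 cells with stable Gα16 and human TAAR1 / Times: 17-24 h plating, Fluo-8 75 min 37 °C, 30 min RT / Technique: calcium-sensitive Fluo-8 signal, excitation 470-495, emission 515-575 nm / Measure: % activation relative to PEA EC100 response / Benchmarks: DMSO and PEA EC100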
On to `CC1CCN(C(=O)c2cccc(S(=O)(=O)N3CCCc4ccccc43)c2)CC1`, for which the activation was 2.06%.

In the case of `Cc1cc(=O)oc2c(C)c(OCC(=O)NCCN3CCOCC3)ccc12`, the activation was 43.2% (active).

Take `Cc1c(C(=O)NCc2ccccc2)cnn1-c1ccccc1`: the activation was 2.79%.

For `CCOC(=O)C1CSCCS(=O)(=O)N1Cc1ccc(Cl)cc1` (stereo unspecified), the activation was 1.13%.

`CCc1ccc(N2CC(O)=C(c3nc4ccccc4c(=O)[nH]3)C2=N)cc1`: the activation was 7.2%.

On to `Cc1ccc(O)c(NC(=S)NC(=O)COc2ccc(Br)cc2)c1`, for which the activation is 108% (active).

As for `Cc1cc2nc3c(=O)[nH]c(=O)nc-3n(C[C@H](O)[C@H](O)[C@H](O)CO)c2cc1C`, the activation was 45.3% (active).

In the case of `COCCNC(=S)N(C)[C@H]1C[C@H]2c3[nH]c4ccccc4c3CCN2C[C@H]1[C@H](C)O`, the activation was 3.21%.

Regarding `O=C(Cn1nnc(-c2ccccc2)n1)N/N=C/c1ccc(-c2ccc(Cl)cc2)o1`, the activation was -0.07%.

Turning to `CC(NC(=O)CC1SC(N)=NC1=O)c1ccccc1` (stereo unspecified), the activation was 4.22%.

On to `Cc1ccc(Sc2cc(N3CCOCC3)nc(-c3ccccc3)n2)cc1`, for which the activation is 48.2% (active).

Regarding `O=C(NN=Cc1ccco1)C(=O)Nc1ccc(Cl)c([N+](=O)[O-])c1`, the activation is 1.63%.

Turning to `COc1ccc(-c2ccc3c(n2)CCCN3S(=O)(=O)c2ccc(C)cc2)cc1`, the activation was 1.61%.

`Nc1cc(OC(=O)c2ccccc2Br)nn1S(=O)(=O)c1ccccc1`: the activation is 78% (active).

With `CC1(C)c2[nH]c3ccccc3c2C[C@H]2C(=O)N(N)CC(=O)N21`, the activation is 4.18%.

Turning to `CCCN1C(=O)c2[nH]nc(-c3ccccc3)c2C1c1ccccc1` (stereo unspecified), the activation was 2.41%.

As for `O=C(c1cc(-c2cccc(O)c2)on1)N1CCc2ccccc2C1`, the activation was 31.8%.

In the case of `CCn1cc(CN2CCC(C(=O)Nc3cccc(-c4cccc(Cl)c4)c3)CC2)cn1`, the activation was 16.6%.

Turning to `Cc1cc(C)c2cc(C#N)c(N3CCNCC3)nc2c1`, the activation is 69.6% (active).

With `CCOc1ccc(C(=O)Nc2nccs2)cc1[N+](=O)[O-]`, the activation was 5.29%.

`Fc1ccccc1CNC(=S)Nc1ccc(Cl)cc1`: the activation was 5.04%.

Turning to `COC(=O)c1ccc(CN2C(=O)[C@]3(OCCC=C[C@H]3C)c3c(Br)cccc32)cc1`, the activation was 2.59%.

On to `O=C1NC[C@H](CCCCN2CCN(CCc3ccccc3)C(=O)C2=O)N(CC2CCCCC2)C1=O`, for which the activation is 1.95%.

Take `CCOc1ccccc1NC(=S)NC(=O)CCc1ccccc1`: the activation was -1.05%.

Consider `N#Cc1ccc(-c2nc3cc(C#N)c(C#N)cc3nc2-c2ccccc2)cc1C#N`, for which the activation is 2.52%.

For `S=C(NCCCc1cnc[nH]1)NCCCN(Cc1ccc(Cl)c(Cl)c1)c1ccc(Br)cn1`, the activation is 44.3% (active).

On to `NC(Cc1ccccc1)c1csc(Nc2cc(Oc3ccccc3)ncn2)n1` (stereo unspecified), for which the activation is 69.5% (active).

On to `CCN(CC)C(=O)CS(=O)CC(=O)Nc1cc(OCCOC)c(Cl)cc1Cl` (stereo unspecified), for which the activation is 5.84%.

For the molecule `Cc1occc1C(=O)N/N=C/c1ccc(-c2cccc([N+](=O)[O-])c2)o1`, the activation was 4.69%.

On to `O=C(COC(=O)c1cc(-c2cccs2)nn1-c1ccccc1)Nc1cc([N+](=O)[O-])ccc1Cl`, for which the activation is 7.58%.

`CC(C)N(Cc1ccccc1)C(=O)COC(=O)c1ccccc1SCC(=O)N1CCCC1`: the activation is 15.6%.

On to `CC(Oc1ccc(Cl)cc1)C(=O)OCC(=O)Nc1ncc(Cl)cc1Cl` (stereo unspecified), for which the activation is 74.1% (active).

With `Cc1ccc(NC(=O)CCN2CCc3ccccc3C2)cc1`, the activation was 88.5% (active).

Take `C#CCN([C@@H](C)C(=O)OCC)S(=O)(=O)c1ccc(Br)cc1F`: the activation was -2.1%.

`CCn1nnc(NC(=O)c2cc(Cl)c(OC)c(Cl)c2)n1`: the activation is 5.93%.

As to `Cc1c(C(=O)NCc2ccc(C#N)cc2)sc(=O)n1Cc1ccc(C(=O)N(C)C)cc1`, the activation was 2.3%.

With `CCC(c1nnnn1C1CCCC1)N(Cc1cccs1)Cc1cc2cccc(C)c2[nH]c1=O` (stereo unspecified), the activation is 2.02%.

For the molecule `Nc1ncnc2c1ncn2[C@@H]1O[C@H](C(=O)N[C@@H](CCc2ccccc2)C(=O)NCC(=O)N2CCOCC2)[C@@H](O)[C@H]1O`, the activation is 0.02%.

Turning to `COc1ccc(NC(=O)c2sc(N3CCOCC3)nc2-c2ccccc2)c(OC)c1`, the activation was -1.31%.

For the molecule `CC(C)(C)n1nc(C2CC2)c(Br)c1NC(=O)c1ccccc1F`, the activation is -2.19%.

Consider `Cc1c([N+](=O)[O-])c(N)nn1C`, for which the activation is 2.61%.

For the molecule `CN(C(=O)c1cccc(NC(=O)C2CCN(C(=O)OC(C)(C)C)CC2)c1)C1CCC1`, the activation is 12.7%.

For `COC(=O)c1cc2c(c3c4ccccc4n(S(=O)(=O)c4cccc(C)c4)c13)C(=O)N(Cc1ccccc1)C2`, the activation is 3.11%.

For the molecule `CC1(C(=O)OCC(=O)Nc2ncc(Cl)cc2Cl)CC1(Cl)Cl` (stereo unspecified), the activation is -0.29%.

For `COc1cc(S(=O)(=O)N2CCN=C2c2ccccc2)ccc1Cl`, the activation is -0.47%.

`COc1cc(OC)c(-n2cc(-c3ccc(Cl)cc3)[nH]c2=O)cc1Cl`: the activation is 135% (active).

With `COC(=O)Cc1nnn2c1[C@H](C)[C@H](c1ccccc1[N+](=O)[O-])OCC2`, the activation is 1.43%.

As for `Cc1ccc(CNC(=O)Cn2cnc(S(=O)(=O)N3CCCCC3)c2)o1`, the activation is 1.59%.

Regarding `Cc1ccc(S(=O)(=O)n2nc(OC(=O)C(C)(C)C)cc2N)cc1`, the activation was 2.73%.

`Cc1ccc(O)c(-c2cc(C(=O)NCc3ccccc3)[nH]n2)c1`: the activation was 8.4%.

As for `Cc1cc(N2CCN(C(=O)OC(C)(C)C)C[C@H]2C)ccc1N1CCN(Cc2ccccc2)[C@H](C)C1`, the activation was 0.58%.

As for `CCOC(=O)C1CCN(S(=O)(=O)c2ccc3c(c2)N(C(C)=O)CCO3)CC1`, the activation is -0.05%.

For the molecule `C=CCN1C(=NC(=O)COc2ccccc2)SC2CS(=O)(=O)CC21` (stereo unspecified), the activation was 2.44%.

`O=[N+]([O-])c1ccccc1N/N=C1\CCc2ccccc21`: the activation was -0.37%.

With `COc1cccc(-c2cc(CNC(=O)[C@@H](Cc3ccccc3)NC(=O)[C@H]3O[C@@H](n4cnc(C(N)=O)n4)[C@H](O)[C@@H]3O)no2)c1`, the activation was 2.47%.

Consider `O=C(Nc1ccccc1)Nc1nnc(COc2ccccc2F)s1`, for which the activation was 49.8% (active).

(Values after PubChem BioAssay AID624467 (The Scripps Research Institute Molecular Screening Center, 2012).)
